Reference: ChEMBL document CHEMBL3232930, “One-pot, four-component synthesis of novel cytotoxic agents 1-(5-aryl-1,3,4-oxadiazol-2-yl)-1-(1H-pyrrol-2-yl)methanamines” (Eur J Med Chem, 2014)

Key:
[1] = Cytotoxicity against human HT1080 cells assessed as reduction in cell viability after 24 hrs by MTT assay; type: functional, cell-based; conditions: HT-1080, 24 h
Method in brief: (§1)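 15,000 exponential-phase cells per well were seeded and incubated 24 h, then exposed to a range of test concentrations. Medium alone served as the negative control and doxorubicin as the positive control. MTT (5 mg/mL stock) was added for a further 4 h, and the formazan was dissolved in DMSO. Percent inhibition versus control was calculated, and IC50 was taken from the dose–inhibition curve. Each experiment was run three times.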

A549 = assay: Cytotoxicity against human A549 cells assessed as reduction in cell viability after 24 hrs by MTT assay; type: functional, cell-based; conditions: A549, 24 h; method in brief: as §1
HT-29 = assay: Cytotoxicity against human HT-29 cells assessed as reduction in cell viability after 24 hrs by MTT assay; type: functional, cell-based; conditions: HT-29, 24 h; method in brief: as §1
MCF7 [2] = assay: Cytotoxicity against human MCF7 cells assessed as reduction in cell viability after 24 hrs by MTT assay; type: functional, cell-based; conditions: MCF7, 24 h; method in brief: as §1
MCF7 [3] = assay: Ratio of doxorubicin IC50 to compound IC50 for human MCF7 cells assessed as reduction in cell viability after 24 hrs by MTT assay; type: functional

Row | SMILES | IC50 [1] | IC50 (A549) | IC50 (HT-29) | IC50 (MCF7 [2]) | Ratio IC50 (MCF7 [3])
1 | c1ccc(CNC(c2ccc[nH]2)c2nnc(-c3ccccc3)o2)cc1 (stereo not drawn) | 231 µM | 187 µM | 198 µM | 216 µM | –
2 | Clc1cccc(-c2nnc(C(NCc3ccccc3)c3ccc[nH]3)o2)c1 (stereo not drawn) | 41.1 µM | 62.2 µM | 48.3 µM | 56.7 µM | –
3 | Clc1ccc(-c2nnc(C(NCc3ccccc3)c3ccc[nH]3)o2)cc1 (stereo not drawn) | 41 µM | 73.8 µM | 54.5 µM | 46.2 µM | –
4 | Clc1ccc(-c2nnc(C(NCc3ccccc3)c3ccc[nH]3)o2)cc1Cl (stereo not drawn) | 15.2 µM | 25.5 µM | 41.7 µM | 13.9 µM | –
5 | Fc1cc(-c2nnc(C(NCc3ccccc3)c3ccc[nH]3)o2)c(Cl)cc1Cl (stereo not drawn) | 25.6 µM | 27.5 µM | 20 µM | 21.7 µM | –
6 | Brc1ccc(-c2nnc(C(NCc3ccccc3)c3ccc[nH]3)o2)cc1 (stereo not drawn) | 70.6 µM | 87.2 µM | 58.3 µM | 96.6 µM | –
7 | Cc1ccc(-c2nnc(C(NCc3ccccc3)c3ccc[nH]3)o2)cc1 (stereo not drawn) | 909 µM | 744 µM | 249 µM | 1120 µM | –
8 | Cc1cccc(-c2nnc(C(NCc3ccccc3)c3ccc[nH]3)o2)c1 (stereo not drawn) | 311 µM | 430 µM | 202 µM | 480 µM | –
9 | COc1ccc(-c2nnc(C(NCc3ccccc3)c3ccc[nH]3)o2)cc1 (stereo not drawn) | 170 µM | 326 µM | 344 µM | 460 µM | –
10 | COc1ccc(-c2nnc(C(NCc3ccccc3)c3ccc[nH]3)o2)c(OC)c1 (stereo not drawn) | 418 µM | 296 µM | 392 µM | 471 µM | –
11 | COc1ccccc1CNC(c1ccc[nH]1)c1nnc(-c2ccccc2)o1 (stereo not drawn) | 278 µM | 362 µM | 392 µM | 441 µM | –
12 | COc1ccc(CNC(c2ccc[nH]2)c2nnc(-c3ccccc3)o2)cc1 (stereo not drawn) | 175 µM | 278 µM | 286 µM | 142 µM | –
13 | COc1ccc(CNC(c2ccc[nH]2)c2nnc(-c3cccc(Cl)c3)o2)cc1 (stereo not drawn) | 84.6 µM | 77.5 µM | 95.6 µM | 41.7 µM | –
14 | Cc1ccc(CNC(c2ccc[nH]2)c2nnc(-c3ccc(Br)cc3)o2)cc1 (stereo not drawn) | 51.9 µM | 53.9 µM | 49.5 µM | 4.3 µM | 4
15 | COc1ccc(-c2nnc(C(NCc3ccc(F)cc3)c3ccc[nH]3)o2)cc1 (stereo not drawn) | 14.7 µM | 52.8 µM | 39.4 µM | 28.9 µM | –
16 | Clc1cccc(-c2nnc(C(NCc3ccc(Cl)c(Cl)c3)c3ccc[nH]3)o2)c1 (stereo not drawn) | 25.1 µM | 13.3 µM | 18 µM | 19 µM | –
17 | Clc1ccc(CNC(c2ccc[nH]2)c2nnc(-c3ccc(Br)cc3)o2)cc1Cl (stereo not drawn) | 45.3 µM | 17.3 µM | 20 µM | 31 µM | –
18 | COc1cccc2c1C(=O)c1c(O)c3c(c(O)c1C2=O)C[C@@](O)(C(=O)CO)C[C@@H]3O[C@H]1C[C@H](N)[C@H](O)[C@H](C)O1 [DOXORUBICIN] | 15.4 µM | 13.6 µM | 16 µM | 16.9 µM | –
